Here are results for eight compounds from ChEMBL document CHEMBL3797186, “Single Residue Substitutions That Confer Voltage-Gated Sodium Ion Channel Subtype Selectivity in the NaV1.7 Inhibitory Peptide GpTx-1” (J Med Chem, 2016).

Structures are written as SMILES. Positions of bridges follow the written chain, without caps; N, C: chain ends. Residues, ends and D or L forms follow the SMILES beside them. A value given as a limit tells only on which side of the number the result lay.

Sodium channel protein type 5 subunit alpha, sequence (Q14524 whole entry): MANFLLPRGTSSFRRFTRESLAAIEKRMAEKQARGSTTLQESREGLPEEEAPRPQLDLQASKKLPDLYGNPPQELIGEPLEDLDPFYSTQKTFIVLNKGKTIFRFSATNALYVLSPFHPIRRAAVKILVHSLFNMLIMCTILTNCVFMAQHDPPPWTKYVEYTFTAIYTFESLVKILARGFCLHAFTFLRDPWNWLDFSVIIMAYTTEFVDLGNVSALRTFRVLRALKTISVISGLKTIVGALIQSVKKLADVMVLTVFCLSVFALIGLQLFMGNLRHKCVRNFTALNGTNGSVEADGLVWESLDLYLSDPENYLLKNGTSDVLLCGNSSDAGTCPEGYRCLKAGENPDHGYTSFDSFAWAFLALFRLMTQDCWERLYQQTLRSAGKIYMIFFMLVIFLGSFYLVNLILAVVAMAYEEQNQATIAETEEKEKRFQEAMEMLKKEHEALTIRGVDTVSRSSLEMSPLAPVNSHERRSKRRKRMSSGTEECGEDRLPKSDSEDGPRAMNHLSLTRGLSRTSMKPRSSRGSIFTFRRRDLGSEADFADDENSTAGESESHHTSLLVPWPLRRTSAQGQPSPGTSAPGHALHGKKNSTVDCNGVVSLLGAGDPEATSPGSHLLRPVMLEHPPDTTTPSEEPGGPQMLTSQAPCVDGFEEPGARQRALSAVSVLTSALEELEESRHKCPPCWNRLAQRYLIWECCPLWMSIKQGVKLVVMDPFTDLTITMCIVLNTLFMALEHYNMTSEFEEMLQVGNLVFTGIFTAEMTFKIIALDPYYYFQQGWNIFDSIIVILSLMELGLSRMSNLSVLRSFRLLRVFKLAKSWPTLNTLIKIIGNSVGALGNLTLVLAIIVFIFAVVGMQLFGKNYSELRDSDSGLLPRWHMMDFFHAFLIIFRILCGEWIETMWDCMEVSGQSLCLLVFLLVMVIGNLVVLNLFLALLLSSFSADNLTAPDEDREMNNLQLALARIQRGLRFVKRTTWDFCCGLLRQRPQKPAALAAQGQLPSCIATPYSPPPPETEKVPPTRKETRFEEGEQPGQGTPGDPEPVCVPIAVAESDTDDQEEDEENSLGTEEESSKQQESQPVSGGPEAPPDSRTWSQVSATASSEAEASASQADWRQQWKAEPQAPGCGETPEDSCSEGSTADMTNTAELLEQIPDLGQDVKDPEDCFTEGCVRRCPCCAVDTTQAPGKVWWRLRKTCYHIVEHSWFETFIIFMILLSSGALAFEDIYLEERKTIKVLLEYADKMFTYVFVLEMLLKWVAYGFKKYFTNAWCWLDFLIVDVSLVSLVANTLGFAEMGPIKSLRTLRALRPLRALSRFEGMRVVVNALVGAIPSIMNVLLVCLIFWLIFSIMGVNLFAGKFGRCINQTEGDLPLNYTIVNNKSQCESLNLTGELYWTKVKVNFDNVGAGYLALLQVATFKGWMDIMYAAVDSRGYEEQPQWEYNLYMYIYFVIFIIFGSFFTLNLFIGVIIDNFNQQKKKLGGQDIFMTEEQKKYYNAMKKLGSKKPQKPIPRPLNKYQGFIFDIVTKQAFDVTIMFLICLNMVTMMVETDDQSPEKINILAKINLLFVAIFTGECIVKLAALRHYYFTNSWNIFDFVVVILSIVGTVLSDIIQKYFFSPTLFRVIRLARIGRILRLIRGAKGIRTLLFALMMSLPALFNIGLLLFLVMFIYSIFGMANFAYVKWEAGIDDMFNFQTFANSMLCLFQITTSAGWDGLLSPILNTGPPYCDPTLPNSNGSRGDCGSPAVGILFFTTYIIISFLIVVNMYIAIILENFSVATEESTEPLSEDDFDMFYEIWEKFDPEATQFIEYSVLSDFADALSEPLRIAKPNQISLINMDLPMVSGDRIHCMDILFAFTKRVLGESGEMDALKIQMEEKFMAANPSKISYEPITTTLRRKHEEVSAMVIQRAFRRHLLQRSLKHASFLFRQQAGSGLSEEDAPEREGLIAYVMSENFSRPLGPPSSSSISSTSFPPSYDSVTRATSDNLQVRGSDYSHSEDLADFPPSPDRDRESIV

The target of the experiment is Sodium channel protein type 5 subunit alpha (Homo sapiens, UniProt Q14524). Nature of the experiment: Inhibition of human Nav1.5 expressed in HEK293 cells assessed as inward peak current by ion-works quattro patch clamp electrophysiology method. The format is cell-based. In outline:
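Stable HEK293 line expressing human NaV1.5, recorded by population patch clamp on the IonWorks Quattro.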
(In general: Patch clamp records ionic current or voltage across a cell membrane.)
Usually IC50 stands for the concentration that gives 50% inhibition. For the compound `CC[C@H](C)[C@@H]1NC(=O)[C@@H]2CSSC[C@@H]3NC(=O)[C@H](C(C)C)NC(=O)[C@H](CC(C)C)NC(=O)[C@H](CC(N)=O)NC(=O)[C@@H]4CCCN4C(=O)[C@H](CCCNC(=N)N)NC(=O)[C@H](CSSC[C@H](NC(=O)[C@@H](N)CC(=O)O)C(=O)N[C@@H](CC(C)C)C(=O)NCC(=O)N[C@@H](Cc4ccccc4)C(=O)N[C@@H](CCSC)C(=O)N[C@@H](CCCNC(=N)N)C(=O)N[C@@H](CCCCN)C(=O)N2)NC(=O)[C@H](CSSC[C@@H](C(=O)N[C@@H](CCCCN)C(=O)N[C@@H](Cc2ccc(O)cc2)C(=O)N[C@H](C(=O)N[C@@H](Cc2ccccc2)C(N)=O)C(C)C)NC(=O)[C@H](Cc2c[nH]c4ccccc24)NC(=O)[C@H](CCCCN)NC(=O)[C@H](Cc2c[nH]c4ccccc24)NC(=O)[C@H]([C@@H](C)O)NC(=O)[C@H](CCCNC(=N)N)NC(=O)[C@H](CO)NC3=O)NC(=O)[C@H](CCCCN)NC(=O)[C@H](CC(=O)O)NC(=O)[C@H](CC(N)=O)NC(=O)[C@H](CC(=O)O)NC(=O)[C@@H]2CCCN2C1=O` (H-DCLGFMRKCIPDNDKCCRPNLVCSRTWKWCKYVF-NH2; disulfide 2-17, 9-23, 16-30), the IC50 was more than 5 µM.
As to `CC[C@H](C)[C@@H]1NC(=O)[C@@H]2CSSC[C@@H]3NC(=O)[C@H](C(C)C)NC(=O)[C@H](CC(C)C)NC(=O)[C@H](CCCNC(=N)N)NC(=O)[C@@H]4CCCN4C(=O)[C@H](CCCNC(=N)N)NC(=O)[C@H](CSSC[C@H](NC(=O)[C@@H](N)CC(=O)O)C(=O)N[C@@H](CC(C)C)C(=O)NCC(=O)N[C@@H](Cc4ccccc4)C(=O)N[C@@H](CCSC)C(=O)N[C@@H](CCCNC(=N)N)C(=O)N[C@@H](CCCCN)C(=O)N2)NC(=O)[C@H](CSSC[C@@H](C(=O)N[C@@H](CCCCN)C(=O)N[C@@H](Cc2ccc(O)cc2)C(=O)N[C@H](C(=O)N[C@@H](Cc2ccccc2)C(N)=O)C(C)C)NC(=O)[C@H](Cc2c[nH]c4ccccc24)NC(=O)[C@H](CCCCN)NC(=O)[C@H](Cc2cnc[nH]2)NC(=O)[C@H]([C@@H](C)O)NC(=O)[C@H](CCCNC(=N)N)NC(=O)[C@H](CO)NC3=O)NC(=O)[C@H](CCCCN)NC(=O)[C@H](CC(=O)O)NC(=O)[C@H](CC(N)=O)NC(=O)[C@H](CC(=O)O)NC(=O)[C@@H]2CCCN2C1=O` (H-DCLGFMRKCIPDNDKCCRPRLVCSRTHKWCKYVF-NH2; disulfide 2-17, 9-23, 16-30), the IC50 is more than 5 µM.
For the compound `CC[C@H](C)[C@@H]1NC(=O)[C@@H]2CSSC[C@@H]3NC(=O)[C@H](C(C)C)NC(=O)[C@H](CC(C)C)NC(=O)[C@H](CC(N)=O)NC(=O)[C@H](CCCNC(=N)N)NC(=O)[C@H](CCCNC(=N)N)NC(=O)[C@H](CSSC[C@H](NC(=O)[C@@H](N)CC(=O)O)C(=O)N[C@@H](CC(C)C)C(=O)NCC(=O)N[C@@H](Cc4ccccc4)C(=O)N[C@@H](CCSC)C(=O)N[C@@H](CCCNC(=N)N)C(=O)N[C@@H](CCCCN)C(=O)N2)NC(=O)[C@H](CSSC[C@@H](C(=O)N[C@@H](CCCCN)C(=O)N[C@@H](Cc2ccc(O)cc2)C(=O)N[C@H](C(=O)N[C@@H](Cc2ccccc2)C(N)=O)C(C)C)NC(=O)[C@H](Cc2c[nH]c4ccccc24)NC(=O)[C@H](CCCCN)NC(=O)[C@H](Cc2cnc[nH]2)NC(=O)[C@H]([C@@H](C)O)NC(=O)[C@H](CCCNC(=N)N)NC(=O)[C@H](CO)NC3=O)NC(=O)[C@H](CCCCN)NC(=O)[C@H](CC(=O)O)NC(=O)[C@H](CC(N)=O)NC(=O)[C@H](CC(=O)O)NC(=O)[C@@H]2CCCN2C1=O` (H-DCLGFMRKCIPDNDKCCRRNLVCSRTHKWCKYVF-NH2; disulfide 2-17, 9-23, 16-30), the IC50 was more than 5 µM.
In the case of `CC[C@H](C)[C@@H]1NC(=O)[C@@H]2CSSC[C@@H]3NC(=O)[C@H](C(C)C)NC(=O)[C@H](CC(C)C)NC(=O)[C@H](CC(N)=O)NC(=O)[C@@H]4CCCN4C(=O)[C@H](CCCNC(=N)N)NC(=O)[C@H](CSSC[C@H](NC(=O)[C@@H](N)CC(=O)O)C(=O)N[C@@H](CC(C)C)C(=O)NCC(=O)N[C@@H](Cc4ccccc4)C(=O)N[C@@H](CCSC)C(=O)N[C@@H](CCCNC(=N)N)C(=O)N[C@@H](CCCCN)C(=O)N2)NC(=O)[C@H](CSSC[C@@H](C(=O)N[C@@H](CCCCN)C(=O)N[C@@H](Cc2ccc(O)cc2)C(=O)N[C@H](C(=O)N[C@@H](Cc2ccccc2)C(N)=O)C(C)C)NC(=O)[C@H](Cc2c[nH]c4ccccc24)NC(=O)[C@H](CCCCN)NC(=O)[C@H](Cc2cnc[nH]2)NC(=O)[C@H]([C@@H](C)O)NC(=O)[C@H](CCCNC(=N)N)NC(=O)[C@H](CO)NC3=O)NC(=O)[C@H](CCCCN)NC(=O)[C@H](CC(=O)O)NC(=O)[C@H](CC(N)=O)NC(=O)[C@H](CCCCN)NC(=O)[C@@H]2CCCN2C1=O` (H-DCLGFMRKCIPKNDKCCRPNLVCSRTHKWCKYVF-NH2; disulfide 2-17, 9-23, 16-30), the IC50 is more than 4.7 µM.
The result for `CC[C@H](C)[C@@H]1NC(=O)[C@@H]2CSSC[C@@H]3NC(=O)[C@H](C(C)C)NC(=O)[C@H](CC(C)C)NC(=O)[C@H](CC(N)=O)NC(=O)[C@@H]4CCCN4C(=O)[C@H](CCCNC(=N)N)NC(=O)[C@H](CSSC[C@H](NC(=O)[C@@H](N)CC(=O)O)C(=O)N[C@@H](CC(C)C)C(=O)NCC(=O)N[C@@H](Cc4ccccc4)C(=O)N[C@@H](CCSC)C(=O)N[C@@H](CCCNC(=N)N)C(=O)N[C@@H](CCCCN)C(=O)N2)NC(=O)[C@H](CSSC[C@@H](C(=O)N[C@@H](CCCCN)C(=O)N[C@@H](Cc2ccc(O)cc2)C(=O)N[C@H](C(=O)N[C@@H](Cc2ccccc2)C(N)=O)C(C)C)NC(=O)[C@H](Cc2c[nH]c4ccccc24)NC(=O)[C@H](CCCCN)NC(=O)[C@H](Cc2cnc[nH]2)NC(=O)[C@H]([C@@H](C)O)NC(=O)[C@H](CCCNC(=N)N)NC(=O)[C@H](CO)NC3=O)NC(=O)[C@H](CCCCN)NC(=O)[C@H](CC(=O)O)NC(=O)[C@H](CC(N)=O)NC(=O)[C@H](CCCNC(=N)N)NC(=O)[C@@H]2CCCN2C1=O` (H-DCLGFMRKCIPRNDKCCRPNLVCSRTHKWCKYVF-NH2; disulfide 2-17, 9-23, 16-30) reads more than 4.8 µM.
As for `CSCC[C@@H]1NC(=O)[C@H](Cc2ccccc2)NC(=O)CNC(=O)[C@H](CC(C)C)NC(=O)[C@@H](NC(=O)[C@@H](N)CC(=O)O)CSSC[C@@H]2NC(=O)[C@@H]3CSSC[C@@H](C(=O)N[C@@H](CCCCN)C(=O)N[C@@H](Cc4ccc(O)cc4)C(=O)N[C@H](C(=O)N[C@@H](Cc4ccccc4)C(N)=O)C(C)C)NC(=O)[C@H](Cc4c[nH]c5ccccc45)NC(=O)[C@H](CCCCN)NC(=O)[C@H](Cc4cnc[nH]4)NC(=O)[C@H]([C@@H](C)O)NC(=O)[C@H](CCCNC(=N)N)NC(=O)[C@H](CO)NC(=O)[C@H](CSSC[C@H](NC(=O)[C@H](CCCCN)NC(=O)[C@H](CCCNC(=N)N)NC1=O)C(=O)N[C@@H](CO)C(=O)N1CCC[C@H]1C(=O)N[C@@H](CC(=O)O)C(=O)N[C@@H](CC(N)=O)C(=O)N[C@@H](CC(=O)O)C(=O)N[C@@H](CCCCN)C(=O)N3)NC(=O)[C@H](C(C)C)NC(=O)[C@H](CC(C)C)NC(=O)[C@H](CC(N)=O)NC(=O)[C@@H]1CCCN1C(=O)[C@H](CCCNC(=N)N)NC2=O` (H-DCLGFMRKCSPDNDKCCRPNLVCSRTHKWCKYVF-NH2; disulfide 2-17, 9-23, 16-30), the figure is more than 2.7 µM; as for `CSCC[C@@H]1NC(=O)[C@H](Cc2ccccc2)NC(=O)CNC(=O)[C@H](CC(C)C)NC(=O)[C@@H](NC(=O)[C@@H](N)CC(=O)O)CSSC[C@@H]2NC(=O)[C@@H]3CSSC[C@@H](C(=O)N[C@@H](CCCCN)C(=O)N[C@@H](Cc4ccc(O)cc4)C(=O)N[C@H](C(=O)N[C@@H](Cc4ccccc4)C(N)=O)C(C)C)NC(=O)[C@H](Cc4c[nH]c5ccccc45)NC(=O)[C@H](CCCCN)NC(=O)[C@H](Cc4cnc[nH]4)NC(=O)[C@H]([C@@H](C)O)NC(=O)[C@H](CCCNC(=N)N)NC(=O)[C@H](CO)NC(=O)[C@H](CSSC[C@H](NC(=O)[C@H](CCCCN)NC(=O)[C@H](CCCNC(=N)N)NC1=O)C(=O)N[C@@H]([C@@H](C)O)C(=O)N1CCC[C@H]1C(=O)N[C@@H](CC(=O)O)C(=O)N[C@@H](CC(N)=O)C(=O)N[C@@H](CC(=O)O)C(=O)N[C@@H](CCCCN)C(=O)N3)NC(=O)[C@H](C(C)C)NC(=O)[C@H](CC(C)C)NC(=O)[C@H](CC(N)=O)NC(=O)[C@@H]1CCCN1C(=O)[C@H](CCCNC(=N)N)NC2=O` (H-DCLGFMRKCTPDNDKCCRPNLVCSRTHKWCKYVF-NH2; disulfide 2-17, 9-23, 16-30), more than 5 µM; as for `CSCC[C@@H]1NC(=O)[C@H](Cc2ccccc2)NC(=O)CNC(=O)[C@H](CC(C)C)NC(=O)[C@@H](NC(=O)[C@@H](N)CC(=O)O)CSSC[C@@H]2NC(=O)[C@@H]3CSSC[C@@H](C(=O)N[C@@H](CCCCN)C(=O)N[C@@H](Cc4ccc(O)cc4)C(=O)N[C@H](C(=O)N[C@@H](Cc4ccccc4)C(N)=O)C(C)C)NC(=O)[C@H](Cc4c[nH]c5ccccc45)NC(=O)[C@H](CCCCN)NC(=O)[C@H](Cc4cnc[nH]4)NC(=O)[C@H]([C@@H](C)O)NC(=O)[C@H](CCCNC(=N)N)NC(=O)[C@H](CO)NC(=O)[C@H](CSSC[C@H](NC(=O)[C@H](CCCCN)NC(=O)[C@H](CCCNC(=N)N)NC1=O)C(=O)N[C@@H](C(C)C)C(=O)N1CCC[C@H]1C(=O)N[C@@H](CC(=O)O)C(=O)N[C@@H](CC(N)=O)C(=O)N[C@@H](CC(=O)O)C(=O)N[C@@H](CCCCN)C(=O)N3)NC(=O)[C@H](C(C)C)NC(=O)[C@H](CC(C)C)NC(=O)[C@H](CC(N)=O)NC(=O)[C@@H]1CCCN1C(=O)[C@H](CCCNC(=N)N)NC2=O` (H-DCLGFMRKCVPDNDKCCRPNLVCSRTHKWCKYVF-NH2; disulfide 2-17, 9-23, 16-30), more than 5 µM.
